Active and inactive are the calls of the source. The calls are words filed in the database; no cut-off is given here.
Legend:
[1] = Cytotoxicity against human U138MG cells assessed as reduction in cell viability after 24 hrs by MTT assay; assay type: functional, cell-based; conditions: U138-MG
Procedure, shortened: (§1)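 Seeded 3–5 × 10^3 cells/well, treated the next day with a range of morusin (DMSO stock) for 24 h, 37 °C, 5% CO2. Then fresh medium with 1 mg/mL MTT for 2 h at 37 °C, lysis buffer overnight at 37 °C, OD 570 nm. Mean ± SD from at least three independent experiments in triplicate.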

T98G [2] = test: Cytotoxicity against human T98G cells assessed as reduction in cell viability measured up to 20 uM after 24 hrs by MTT assay in presence of TRAIL; assay type: functional
Procedure, shortened: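 MTT viability. 3–5 × 10^3 cells/well, treated the next day with TRAIL 100 ng/mL plus increasing morusin concentrations for 24 h. 1 mg/mL MTT for 2 h at 37 °C, lysis overnight, OD 570 nm. Living-cell fractions were used for combination index analysis. Mean ± SD, at least three independent experiments.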

T98G [3] = test: Induction of apoptosis in human T98G cells assessed as increase in cleaved caspase 3 levels at 2.5 uM after 24 hrs by Western blot analysis in presence of TRAIL; assay type: functional, cell-based
Procedure, shortened: (§2)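 U87MG and T98G given TRAIL 25 ng/mL plus morusin 2.5 μM together for 24 h; single-agent arms used TRAIL 50 ng/mL or morusin 5 μM. Lysates immunoblotted for cleaved caspase 3, 8, 9 and cleaved PARP, with β-actin as internal control.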

U-87 MG [4] = test: Induction of apoptosis in human U87MG cells assessed as increase in cleaved caspase 8 levels at 2.5 uM after 24 hrs by Western blot analysis in presence of TRAIL; assay type: functional, cell-based; conditions: U-87MG ATCC; procedure, shortened: as §2
T98G [5] = test: Induction of apoptosis in human T98G cells assessed as increase in cleaved caspase 8 levels at 2.5 uM after 24 hrs by Western blot analysis in presence of TRAIL; assay type: functional, cell-based; procedure, shortened: as §2
U-87 MG [6] = test: Induction of apoptosis in human U87MG cells assessed as increase in cleaved caspase 9 levels at 2.5 uM after 24 hrs by Western blot analysis in presence of TRAIL; assay type: functional, cell-based; conditions: U-87MG ATCC; procedure, shortened: as §2
T98G [7] = test: Induction of apoptosis in human T98G cells assessed as increase in cleaved PARP levels at 2.5 uM after 24 hrs by Western blot analysis in presence of TRAIL; assay type: functional, cell-based; procedure, shortened: as §2
U-87 MG [8] = test: Induction of apoptosis in human U87MG cells assessed as apoptic cells at 20 uM after 24 hrs by V-FITC/propidium iodide staining based flow cytometric analysis in presence of TRAIL; assay type: functional, cell-based; conditions: U-87MG ATCC
Procedure, shortened: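 (2–3) × 10^5 cells/well given TRAIL 50 ng/mL with morusin 20 μM for 24 h. Annexin V-FITC/PI double staining, flow cytometry; annexin V-positive cells counted as apoptotic. Mean ± SD, t-test against mock.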

LN-18 [9] = test: Induction of DR5 expression in human LN18 cells after 24 hrs by Western blot analysis; assay type: functional, cell-based
Procedure, shortened: (§3)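 Cells exposed to a range of morusin concentrations for 24 h. Cell extracts immunoblotted for DR4, DR5, DcR1 and DcR2, with β-actin as internal control and HRP-conjugated secondary antibodies (1:5000).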

[10] = Cytotoxicity against human LN18 cells assessed as reduction in cell viability after 24 hrs by MTT assay; assay type: functional, cell-based; conditions: LN-18, 24 h; procedure, shortened: as §1
U-87 MG [11] = test: Induction of DR4 expression in human U87MG cells at 25 uM after 24 hrs by FITC-conjugated flow cytometric analysis; assay type: functional, cell-based; conditions: U-87MG ATCC
Procedure, shortened: (§4)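 Cells given 25 μM morusin for 24 h, then stained on ice for 30 min with 0.5 μg/mL FITC-conjugated anti-DR4, anti-DR5 or isotype IgG in FACS buffer. Surface expression read by flow cytometry.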

[12] = Cytotoxicity against human U87MG cells assessed as cell death after 24 hrs by MTT assay in presence of TRAIL; assay type: functional, U-87MG ATCC
Procedure, shortened: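 U87MG cells (MEM, 10% FBS) were seeded at (3−5) × 10^3 cells/well and treated 1 day later with TRAIL at 100 ng/mL plus graded test compound for 24 h. Fresh medium with 1 mg/mL MTT was added for 2 h at 37 °C, then lysis buffer overnight at 37 °C, and OD was read at 570 nm. Data are mean ± SD from ≥3 independent experiments in triplicate.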

[13] = Reduction of XIAP expression in human U373MG cells after 24 hrs by Western blot analysis; assay type: functional, cell-based; conditions: U-373MG ATCC
Procedure, shortened: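 U87MG (MEM) and U373MG (RPMI) cells were given graded morusin concentrations for 24 h. Whole-cell extracts were immunoblotted for anti-apoptotic proteins, with β-actin as loading control.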

U373 MG [14] = test: Effect on cIAP1 expression in human U373MG cells at 12 to 25 uM after 24 hrs by Western blot analysis; assay type: functional, cell-based; conditions: U-373MG ATCC
Procedure, shortened: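 U87MG and U373MG exposed to a range of morusin concentrations for 24 h. Whole-cell extracts immunoblotted for cIAP1, with β-actin as internal control.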

[15] = Reduction of XIAP mRNA expression in human U87MG cells at 25 uM by RT-qPCR analysis; assay type: functional, cell-based; conditions: U-87MG ATCC, TDE = time-dependent effect
Procedure, shortened: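 U87MG cells were exposed to 25 μM morusin over a time course. Total RNA (1 μg) was reverse transcribed, and XIAP and survivin transcripts were measured by RT-qPCR against GAPDH. Results are mean ± SD from at least three independent experiments.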

[16] = Reduction of PDGFR expression in human U373MG cells at 25 uM after 24 hrs by Western blot analysis; assay type: functional, cell-based; conditions: U-373MG ATCC
Procedure, shortened: (§5)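 LN18, U87MG, T98G, U251MG and U373MG glioblastoma cells were exposed to morusin for 24 h. Cells were maintained in DMEM, MEM or RPMI with 10% FBS at 37 °C and 5% CO2. Whole-cell lysates were Western blotted for receptor proteins, with β-actin as internal control.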

[17] = Reduction of EGFR expression in human U373MG cells at 25 uM after 24 hrs by Western blot analysis; assay type: functional, cell-based; conditions: U-373MG ATCC; procedure, shortened: as §5
[18] = Reduction of EGFR expression in human U251MG cells at 25 uM after 24 hrs by Western blot analysis; assay type: functional, cell-based; conditions: U-251; procedure, shortened: as §5
[19] = Reduction of EGFR expression in human LN18 cells at 25 uM after 24 hrs by Western blot analysis; assay type: functional, cell-based; conditions: LN-18; procedure, shortened: as §5
U-251 [20] = test: Effect on DcR2 expression in human U251MG cells upto 25 uM after 24 hrs by Western blot analysis; assay type: functional, cell-based; procedure, shortened: as §3
U-87 MG [21] = test: Effect on DcR2 expression in human U87MG cells upto 25 uM after 24 hrs by Western blot analysis; assay type: functional, cell-based; conditions: U-87MG ATCC; procedure, shortened: as §3
LN-18 [22] = test: Effect on DR4 expression in human LN18 cells upto 25 uM after 24 hrs by Western blot analysis; assay type: functional, cell-based; procedure, shortened: as §3
U-251 [23] = test: Effect on DR4 expression in human U251MG cells upto 25 uM after 24 hrs by Western blot analysis; assay type: functional, cell-based; procedure, shortened: as §3
U-251 [24] = test: Induction of DR5 expression in human U251MG cells at 25 uM after 24 hrs by FITC-conjugated flow cytometric analysis; assay type: functional, cell-based; procedure, shortened: as §4
U373 MG [25] = test: Effect on cIAP1 expression in human U373MG cells at 25 uM after 3 to 18 hrs by Western blot analysis; assay type: functional, cell-based; conditions: U-373MG ATCC
Procedure, shortened: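 Time course: U87MG and U373MG cells held at 25 μM morusin for the times indicated. Extracts immunoblotted (cIAP1 or DR5), with β-actin as loading control.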

[26] = Stability in human U87MG cells assessed as compound remaining at 10 uM after 24 hrs; assay type: ADME, cell-based, U-87MG ATCC; conditions: read-out: Stability

**Q.** With `CC(C)=CCc1c(-c2ccc(O)cc2O)oc2c3c(cc(O)c2c1=O)OC(C)(C)C=C3` [MORUSIN] as the compound, how does the IC50 [1] read?
**A.** The IC50 was 24 µM.

**Q.** What about the CI (T98G [2]) of the same compound?
**A.** Its CI is under 0.8.

**Q.** And the Activity (T98G [3])?
**A.** Its Activity is “Active”.

**Q.** What about the Activity (U-87 MG [4]) of the same compound?
**A.** The Activity was “Active”.

**Q.** And the Activity (T98G [5])?
**A.** The Activity was “Active”.

**Q.** What about the Activity (U-87 MG [6]) of the same compound?
**A.** Its Activity is “Active”.

**Q.** And the Activity (T98G [7])?
**A.** Its Activity is “Active”.

**Q.** What about the Activity (U-87 MG [8]) of the same compound?
**A.** Its Activity is “Active”.

**Q.** And the Activity (LN-18 [9])?
**A.** The Activity was “Dose-dependent effect”.

**Q.** What about the IC50 [10] of the same compound?
**A.** Its IC50 is 24 µM.

**Q.** And the Activity (U-87 MG [11])?
**A.** The Activity was “inactive”.

**Q.** And the Activity [12]?
**A.** The Activity was 29%.

**Q.** What about the inhibition [13] of the same compound?
**A.** The inhibition was “Dose-dependent effect”.

**Q.** What about the Activity (U373 MG [14]) of the same compound?
**A.** Its Activity is “inactive”.

**Q.** What about the Activity [15] of the same compound?
**A.** Its Activity is “tde”.

**Q.** And the Activity [16]?
**A.** Its Activity is “Active”.

**Q.** What about the Activity [17] of the same compound?
**A.** Its Activity is “Active”.

**Q.** What about the Activity [18] of the same compound?
**A.** Its Activity is “Active”.

**Q.** And the Activity [19]?
**A.** Its Activity is “Active”.

**Q.** What about the Activity (U-251 [20]) of the same compound?
**A.** The Activity was “inactive”.

**Q.** What about the Activity (U-87 MG [21]) of the same compound?
**A.** The Activity was “inactive”.

**Q.** And the Activity (LN-18 [22])?
**A.** Its Activity is “inactive”.

**Q.** And the Activity (U-251 [23])?
**A.** Its Activity is “inactive”.

**Q.** What about the Activity (U-251 [24]) of the same compound?
**A.** The Activity was “Active”.

**Q.** And the Activity (U373 MG [25])?
**A.** Its Activity is “inactive”.

**Q.** And the remaining at 24 h, 10 µM [26]?
**A.** The remaining at 24 h, 10 µM was over 94%.

Source: ChEMBL document CHEMBL3797089, “Morusin Induces TRAIL Sensitization by Regulating EGFR and DR5 in Human Glioblastoma Cells” (J Nat Prod, 2016)
